Rows were chosen to be rich in hits. Some 4.5% of all compounds tested hit in one or more screens of this group.
CHOP inhibitor – inhibitors of CHOP promoter induction, primary screen, cell-based, unfolded protein response, luciferase reporter | CHO-K1 CHOP-promoter luciferase, tunicamycin-induced, 15-18 h | 3.8% of 220,000 active | AID 2732, 2010 | inhibition, % at 10 µM;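 active = compounds that reduced the stress-induced luciferase reporter signal by more than about 70% of percent inhibition, limit read from the data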
NS3 helicase inh – inhibitors of HCV NS3 helicase, primary screen, biochemical, Cy5 molecular beacon fluorescence. Hepatitis C virus NS3 helicase. NS3 helicase DNA unwinding. inhibition, % at 10.9 µM. 0.56% of 290,000 active. AID 1800, 2009;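 active = inhibition above the mean of all tested compounds plus 3 SD, set per campaign, cut at about 35% in these data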
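System: NS3 helicase fragment of HCV / Schedule: 1 h at 25 °C / Control set: DMSO alone as 0% and 110 µM thioflavine S as 100% / Reagent: Cy5/quencher beacon DNA duplex and ATP to start / Technique: Cy5 fluorescence / Replication: singlicate / Evaluation: % inhibition of end-to-start signal ratio versus controls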
UPR CHOP act – activators of apoptotic CHOP UPR arm, primary screen, cell-based, CHO-CHOP luciferase reporter, luminescence, uHTS | activation, % at 10 µM | 0.34% of 330,000 active | UPR activation; percent of tunicamycin response over DMSO baseline | AID 449763, 2010;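 active = at 10 µM dose, activation of 40% or more, normalized to positive control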
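Assay system: CHO cells with stable CHOP pathway luciferase reporter; Buffer or medium: F12 plus 10% serum; Times: 16-18 h cell attachment, then 6 h compound exposure, 37 °C; Signal: luciferase luminescence; Read-out basis: percent activation relative to tunicamycin control; Control set: tunicamycin high control, DMSO low control.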
PfM18AAP inh-1 – PfM18AAP inhibitors, malaria aminopeptidase, primary screen, biochemical, QFRET, recombinant enzyme | 1.2% of 290,000 active | inhibition, % at 7.35 µM | M18 aspartyl aminopeptidase (Plasmodium falciparum 3D7) | H-Glu-NHMec fluorogenic cleavage;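 active = inhibition above the campaign mean inhibition over all tested compounds plus 3 SD, cut at about 28% in these data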
p97 inhibitor – inhibitors of human p97 ATPase, primary screen, biochemical; Transitional endoplasmic reticulum ATPase (Homo sapiens), P55072; recombinant p97 ATPase, Kinase-Glo ATP luminescence, 3 h; inhibition, % at 8 µM; 0.42% of 220,000 active; AID 1481, 2009; in the data active = inhibition above about 15%
XBP1 UPR activ – activators of adaptive XBP1 UPR arm, primary screen, cell-based, CHO-XBP1 luciferase reporter, luminescence, uHTS; IRE1-XBP1 UPR activation; percent of tunicamycin response, DMSO as zero; activation, % at 20 µM; 0.33% of 330,000 active; AID 463104, 2010;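 active = versus positive control, 20 µM dose yields 30% or more activation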
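Material – CHO cell line with stable XBP1 luciferase reporter · Buffer or medium – F12 plus 10% FBS · Compound – single point, 20 µM final compound, 1% DMSO · Schedule – 16-18 h cell attachment at 37 °C, then 6 h compound exposure · Signal – Steady-Glo luminescence read · Benchmarks – high control tunicamycin 10 µg/mL final, low control DMSO vehicle only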
PfM18AAP inh-2 – PfM18AAP inhibitors, malaria aminopeptidase, confirmation, biochemical, QFRET, recombinant enzyme, triplicate; shares compounds with PfM18AAP inh-1; H-Glu-NHMec fluorogenic cleavage; inhibition, % at 7.35 µM; 28% of 2,400 active;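 active = mean inhibition over replicate wells above the hit cutoff set for the earlier primary screen, cut at about 29% in these data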
CTSL1 counter – cathepsin L1 inhibitors, retest, confirmation, counter-screen for PFM18AAP inhibitor project, biochemical, QFRET, triplicate. 2,400 tested, under 10 active. shares compounds with PfM18AAP inh-1. inhibition, % at 5.96 µM. AID 2178, 2009. purified cathepsin L1, Z-Leu-Arg-MCA fluorescence;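 active = average inhibition across replicates above the hit cutoff set in the earlier primary screen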
Target sequence (P07711 whole entry, looked up): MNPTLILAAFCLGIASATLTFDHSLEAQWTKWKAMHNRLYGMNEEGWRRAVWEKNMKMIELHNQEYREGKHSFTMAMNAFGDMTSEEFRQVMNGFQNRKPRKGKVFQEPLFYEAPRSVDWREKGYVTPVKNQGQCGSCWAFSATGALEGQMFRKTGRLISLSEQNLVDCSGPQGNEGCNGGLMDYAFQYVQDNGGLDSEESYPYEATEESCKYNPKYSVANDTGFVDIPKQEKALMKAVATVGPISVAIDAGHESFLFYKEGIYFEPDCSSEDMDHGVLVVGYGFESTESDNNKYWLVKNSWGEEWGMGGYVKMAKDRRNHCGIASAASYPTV
Hits are given with their value; . = inactive; / = not tested or not shown.

SMILES | CHOP inhibitor | NS3 helicase inh | UPR CHOP act | PfM18AAP inh-1 | p97 inhibitor | XBP1 UPR activ | PfM18AAP inh-2 | CTSL1 counter
C/C(Cn1nc([N+](=O)[O-])cc1C)=N\NC(=O)c1ccc(O)cc1O | . | . | . | 41 | . | . | . | .
Nc1ccc(-n2cc(-c3ccccc3)[nH]c2=S)cc1 | / | . | . | 44 | / | . | . | .
Cc1ncc(CO)c(/C=N/NC(=O)c2cc(O)c(O)c(O)c2)c1O | . | . | / | 58 | . | / | 36 | .
COc1ccc(/C=N/Nc2nc(C(=O)O)cs2)cc1 | / | . | . | 34 | / | . | . | .
Cc1cc(-c2csc(NC(=O)c3ccc(=O)n(C)n3)n2)c(C)n1CC1CCCO1 (centres undefined) | . | . | . | . | . | . | / | /
Nc1ccc(N2CCCCC2)cc1N1CCCCC1 | . | . | . | . | . | . | / | /
NC(=O)c1ccc(NC(=O)CS(=O)(=O)c2cn(CC(=O)N3CCCCC3)c3ccccc23)cc1 | / | . | . | . | / | . | / | /
Oc1ccc(/C=N/NC(=S)N/N=C/c2ccc(O)cc2)cc1 | . | . | . | 34 | . | . | . | 19
CCOCCCNc1ccc(N2C(=O)C3CCCCC3C2=O)cc1[N+](=O)[O-] (centres undefined) | . | . | . | . | . | . | / | /
COc1ccc(OC)c(S(=O)(=O)Nc2ccc(O)c(Sc3ncn[nH]3)c2)c1 | . | . | . | 64 | . | . | 36 | .
O=C(c1cc(S(=O)(=O)N2CCOCC2)ccc1F)N(CCc1ccccc1)Cc1ccccc1 | / | / | . | / | / | . | / | /
CN1CCc2c(sc3c2c(=O)n(-c2ccccc2)c2n[nH]c(=S)n32)C1 | . | . | . | 38 | . | . | . | .
CC(=O)Nc1ccc(-c2nnc(SCC(=O)Nc3ccc4c(c3)oc3ccccc34)n2C)cc1 | . | . | . | . | . | . | / | /
CCOc1ccc(CCNC(=O)c2ccc(OCc3c(C)noc3C)cc2)cc1OCC | / | / | . | / | / | . | / | /
COc1ccc(Cl)cc1C(=O)Nn1cnnc1 | / | . | . | 37 | / | . | . | .
Cc1ccc(/C(O)=C/c2nc3cc(C)ccc3oc2=O)cc1 | . | . | . | 39 | . | . | . | .
Cc1ccc(-c2n[nH]c(=S)n2/N=C/c2ccc(C)o2)cc1 | . | . | . | . | . | . | / | /
CCn1cc(NC(=O)CCl)c(C)n1 | . | . | . | . | . | . | / | /
CC1CCC(NC(=O)C(C)N2C(=O)C3CCCCC3C2=O)CC1 (centres undefined) | / | / | . | / | / | . | / | /
CCN(CCCNC(=O)C1CCN(S(=O)(=O)c2cnc[nH]2)CC1)c1cccc(C)c1 | . | . | . | 51 | . | . | . | .
Cc1ccc(NC(=O)c2cc(S(=O)(=O)N3CCOCC3)c(Br)s2)cc1 | . | . | . | . | . | . | / | /
O=C(O)c1ccc(/C=N/Nc2ncc(C(F)(F)F)cc2Cl)cc1 | . | . | . | 48 | . | . | . | .
Cc1ccc(NC(=O)CN2C(=O)S/C(=C/c3ccncc3)C2=O)cc1 | / | . | . | . | / | . | / | /
NNC(=O)c1oc2nc(-c3cccs3)cc(-c3ccco3)c2c1N | / | . | . | . | / | . | / | /
S=C(Nc1ccc(Cl)cc1Cl)Nn1cnnc1 | . | . | . | 79 | . | . | 77 | .
CCC(Cc1ccccc1)NS(=O)(=O)c1csc(C(N)=O)c1 (centres undefined) | / | . | . | . | / | . | / | /
O=C(C1CCCN(S(=O)(=O)c2ccc(Br)cc2)C1)N1CCOCC1 (centres undefined) | / | . | . | . | / | . | / | /

From PubChem
